Results from different studies.
Protocols differ between the studies behind these lines.
Matrix: plasma

COc1nc(-c2cccc(-c3ccccc3)c2C)ccc1CNCCNC(=O)CCCCCCCCCCC(=O)N1CCN(CCNC(=O)c2cc3c(=O)n4cccc(C)c4nc3n(CCc3cccs3)c2=N)CC1 — AUC(0-inf) (male Sprague-Dawley rat; oral; 40 mg/kg): 305 ng·h/mL
CC(=O)O[C@@H]1CC[C@@]2(C)[C@@H](CC[C@]3(C)[C@@H]2C(=O)C=C2[C@@H]4[C@@H](C)[C@H](C)CC[C@]4(C)CC[C@]23C)[C@@]1(C)C(=O)O — AUC(0-inf) (female Wistar rat; oral; 1 mg/kg; single dose): 50200 ng·h/mL
COc1cc(-c2cc(C(C)=O)n3ccccc23)c(OC)cc1Cn1ccnc1 — AUC(0-inf) (male Sprague-Dawley rat; intravenous; 5 mg/kg): 4300 ng·h/mL
CCN(CC)Cc1ccc2cc(COC(=O)Nc3ccc(C(=O)NO)cc3)ccc2c1 — AUC(0-inf) (male Sprague-Dawley rat; oral; 10 mg/kg): 8730 ng·h/mL
Cn1c(=O)c2[nH]cnc2n(C)c1=O — AUC(0-inf) (male Sprague-Dawley rat; intravenous; 11.25 mg/kg): 32700 ng·h/mL
C[C@H]1Oc2cc(cnc2N)-c2c(nn(C)c2C#N)CN(C)C(=O)c2ccc(F)cc21 — AUC(0-inf) (Sprague-Dawley rat; intravenous; 1 mg/kg; single dose): 4470 ng·h/mL
CC[C@@H]([C@H](C)O)n1ncn(-c2ccc(N3CCN(c4ccc(OC[C@@H]5CO[C@@](Cn6cncn6)(c6ccc(F)cc6F)C5)cc4)CC3)cc2)c1=O — AUC(0-inf) (Sprague-Dawley rat; oral; 40 mg/kg): 10200 ng·h/mL
O=C1CCC(N2Cc3cc(C4CCN(Cc5ccccc5)CC4)ccc3C2=O)C(=O)N1 (stereo not drawn) — AUC(0-inf) (male Sprague-Dawley rat; oral; 3 mg/kg): 349 ng·h/mL
CC[C@H](C)[C@H](NC(=O)[C@@H]1CCCN1C(=O)CNC(=O)[C@H](Cc1ccccc1)NC(=O)[C@H](CC(N)=O)NC(=O)[C@H](CC(N)=O)NC(=O)[C@H](CO)NC(=O)[C@H](CO)NC(=O)[C@H](Cc1c[nH]cn1)NC(=O)[C@H](CCCNC(=N)N)NC(=O)[C@H](CC(C)C)NC(=O)[C@H](Cc1ccccc1)NC(=O)[C@H](CCC(=O)O)NC(=O)[C@H](C)NC(=O)[C@H](CC(C)C)NC(=O)[C@H](CCCNC(=N)N)NC(=O)[C@H](CCC(N)=O)NC(=O)[C@@H](NC(=O)[C@H](C)NC(=O)[C@@H]1CSSC[C@H](NC(=O)[C@H](CCCCN)NC(=O)CC[C@H](NC(=O)CCCCCCCCCCCCCCCCCCC(=O)O)C(=O)O)C(=O)N[C@@H](CC(N)=O)C(=O)N[C@@H]([C@@H](C)O)C(=O)N[C@@H](C)C(=O)N[C@@H]([C@@H](C)O)C(=O)N1)[C@@H](C)O)C(=O)N[C@@H](CC(C)C)C(=O)N1CCC[C@H]1C(=O)N1CCC[C@H]1C(=O)N[C@H](C(=O)N[C@@H](CC(N)=O)C(=O)N[C@H](C(=O)NCC(=O)N[C@@H](CO)C(=O)N[C@@H](CC(N)=O)C(=O)N[C@H](C(=O)N1CCC[C@H]1C(N)=O)[C@@H](C)O)C(C)C)[C@@H](C)O — AUC(0-inf) (male Sprague-Dawley rat; subcutaneous; 30 nmol/kg; single dose): 5 µM·h
CNC(=O)c1cc(Oc2ccc(NC(=O)Nc3ccc(Cl)c(C(F)(F)F)c3)cc2)ccn1 — AUC(0-inf) (male Sprague-Dawley rat; oral; 100 mg/kg; single dose): 18400 ng·h/mL
C[C@@]12C[C@@]3(O)O[C@@H](O1)[C@]1(COC(=O)c4ccccc4)[C@H]3C[C@@]12O[C@@H]1O[C@H](CO)[C@@H](O)[C@H](O)[C@H]1O — AUC(0-inf) (male Sprague-Dawley rat; oral; 80 mg/kg): 4.33 ng·h/mL
COc1ccc(-c2coc3cc(O)cc(O)c3c2=O)cc1 — AUC(0-inf) (rat; intravenous; 2 mg/kg): 683 ng·h/mL
COc1ccc(N(Cc2csc(-c3ccccc3)n2)C(=O)CCCCCC(=O)NO)cc1 — AUC(0-inf) (female Sprague-Dawley rat; intravenous; 5 mg/kg): 30.7 ng·h/mL
Cc1nc(Nc2ncc(C(=O)Nc3c(C)cccc3Cl)s2)cc(N2CCN(CCO)CC2)n1 — AUC(0-inf) (male Sprague-Dawley rat; oral; 5 mg/kg; single dose): 0.199 µM·h
CONC(=O)c1cccc2c1cc(C)n2-c1nc2c(c(NCc3ccccc3)n1)CCCN2 — AUC(0-inf) (male Sprague-Dawley rat; intravenous; 1 mg/kg; single dose): 32.5 ng·h/mL
